Test results taken from ChEMBL document CHEMBL3046951, “Volatile constituents from the leaves of Callicarpa japonica Thunb. and their antibacterial activities” (2004).

Legend:
Assay type in all cases: functional
Listeria monocytogenes [1] = test: Antimicrobial activity against Listeria monocytogenes ATCC 19111 assessed as growth inhibition rate at 61.12 mg/l after 72 hr by spectrophotometry; conditions: ATCC 19111, 72 h, read-out: GI
Summary of the method: (§1)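 L. monocytogenes was grown at 30 °C in tryptic soy broth, subcultured for 18 h, and exposed to pure volatile compounds (>95% purity). Growth was followed by Bioscreen C optical density every 24 h for 72 h against a 10% Tween 80 control.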

Staphylococcus aureus [2] = test: Antimicrobial activity against Staphylococcus aureus ATCC 25923 assessed as growth inhibition rate at 43 mg/l after 72 hr by spectrophotometry; conditions: ATCC 25923, 72 h, read-out: GI
Staphylococcus aureus [3] = test: Antimicrobial activity against Staphylococcus aureus ATCC 25923 assessed as growth inhibition rate at 6.12 mg/l after 72 hr by spectrophotometry; conditions: ATCC 25923, 72 h, read-out: GI
Listeria monocytogenes [4] = test: Antimicrobial activity against Listeria monocytogenes ATCC 19111 assessed as growth inhibition rate at 43 mg/l after 72 hr by spectrophotometry; conditions: ATCC 19111, 72 h, read-out: GI; summary of the method: as §1
Escherichia coli [5] = test: Antimicrobial activity against Escherichia coli O157:H7 ATCC 43894 assessed as growth inhibition rate at 247 mg/l after 72 hr by spectrophotometry; conditions: O157:H7 ATCC 43894, 72 h, read-out: GI
Bacillus cereus [6] = test: Antimicrobial activity against Bacillus cereus ATCC 11778 assessed as growth inhibition rate at 6.12 mg/l after 72 hr by spectrophotometry; conditions: ATCC 11778, 72 h, read-out: GI
Summary of the method: (§2)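 Pure volatile compounds (purity >95%; one at 90%) were tested against B. cereus ATCC 11778. The strain was grown at 30 °C in nutrient broth for 24 h, then subcultured for 18 h. Optical density was read in a Bioscreen C every 24 h for 72 h, with 10% Tween 80 as the control.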

Escherichia coli [7] = test: Antimicrobial activity against Escherichia coli O157:H7 ATCC 43894 assessed as growth inhibition rate at 6.12 mg/l after 72 hr by spectrophotometry; conditions: O157:H7 ATCC 43894, 72 h, read-out: GI
Listeria monocytogenes [8] = test: Antimicrobial activity against Listeria monocytogenes ATCC 19111 assessed as growth inhibition rate at 6.12 mg/l after 72 hr by spectrophotometry; conditions: ATCC 19111, 72 h, read-out: GI; summary of the method: as §1
Listeria monocytogenes [9] = test: Antimicrobial activity against Listeria monocytogenes ATCC 19111 assessed as growth inhibition rate at 21.52 mg/l after 72 hr by spectrophotometry; conditions: ATCC 19111, 72 h, read-out: GI; summary of the method: as §1
Vibrio parahaemolyticus [10] = test: Antimicrobial activity against Vibrio parahaemolyticus ATCC 33844 assessed as growth inhibition rate at 6.12 mg/l after 72 hr by spectrophotometry; conditions: ATCC 33844, 72 h, read-out: GI
Staphylococcus aureus [11] = test: Antimicrobial activity against Staphylococcus aureus ATCC 25923 assessed as growth inhibition rate at 215.04 mg/l after 72 hr by spectrophotometry; conditions: ATCC 25923, 72 h, read-out: GI
Vibrio parahaemolyticus [12] = test: Antimicrobial activity against Vibrio parahaemolyticus ATCC 33844 assessed as growth inhibition rate at 247 mg/l after 72 hr by spectrophotometry; conditions: ATCC 33844, 72 h, read-out: GI
Staphylococcus aureus [13] = test: Antimicrobial activity against Staphylococcus aureus ATCC 25923 assessed as growth inhibition rate at 247 mg/l after 72 hr by spectrophotometry; conditions: ATCC 25923, 72 h, read-out: GI
Vibrio parahaemolyticus [14] = test: Antimicrobial activity against Vibrio parahaemolyticus ATCC 33844 assessed as growth inhibition rate at 107.52 mg/l after 72 hr by spectrophotometry; conditions: ATCC 33844, 72 h, read-out: GI
Salmonella typhimurium [15] = test: Antimicrobial activity against Salmonella enterica subsp. enterica serovar Typhimurium ATCC 14028 assessed as growth inhibition rate at 6.12 mg/l after 72 hr by spectrophotometry; conditions: ATCC 14028, 72 h, read-out: GI
Escherichia coli [16] = test: Antimicrobial activity against Escherichia coli O157:H7 ATCC 43894 assessed as growth inhibition rate at 61.12 mg/l after 72 hr by spectrophotometry; conditions: O157:H7 ATCC 43894, 72 h, read-out: GI
Summary of the method: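 Authentic volatiles (>95% purity; 2,4-heptadienal 90%) tested against 18 h subcultures. Growth media: E. coli O157:H7 and S. aureus in tryptic soy broth at 37 °C; L. monocytogenes in tryptic soy broth at 30 °C; V. parahaemolyticus in tryptic soy broth + 3% NaCl at 37 °C; S. typhimurium in nutrient broth at 30 °C. Bioscreen C OD every 24 h for 72 h versus 10% Tween 80 control.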

Escherichia coli [17] = test: Antimicrobial activity against Escherichia coli O157:H7 ATCC 43894 assessed as growth inhibition rate at 107.52 mg/l after 72 hr by spectrophotometry; conditions: O157:H7 ATCC 43894, 72 h, read-out: GI
Escherichia coli [18] = test: Antimicrobial activity against Escherichia coli O157:H7 ATCC 43894 assessed as growth inhibition rate at 215.04 mg/l after 72 hr by spectrophotometry; conditions: O157:H7 ATCC 43894, 72 h, read-out: GI
Staphylococcus aureus [19] = test: Antimicrobial activity against Staphylococcus aureus ATCC 25923 assessed as growth inhibition rate at 61.12 mg/l after 72 hr by spectrophotometry; conditions: ATCC 25923, 72 h, read-out: GI
Staphylococcus aureus [20] = test: Antimicrobial activity against Staphylococcus aureus ATCC 25923 assessed as growth inhibition rate at 21.52 mg/l after 72 hr by spectrophotometry; conditions: ATCC 25923, 72 h, read-out: GI
Salmonella typhimurium [21] = test: Antimicrobial activity against Salmonella enterica subsp. enterica serovar Typhimurium ATCC 14028 assessed as growth inhibition rate at 215.04 mg/l after 72 hr by spectrophotometry; conditions: ATCC 14028, 72 h, read-out: GI
Summary of the method: (§3)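 Salmonella Typhimurium ATCC 14028 grown in nutrient broth at 30 °C, precultured 24 h, then subcultured 1:100 for 18 h before testing. Single volatile compounds (>95% pure) were added. OD was read every 24 h over 72 h in a Bioscreen C, with 10% Tween 80 as the comparison control.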

Bacillus cereus [22] = test: Antimicrobial activity against Bacillus cereus ATCC 11778 assessed as growth inhibition rate at 107.52 mg/l after 72 hr by spectrophotometry; conditions: ATCC 11778, 72 h, read-out: GI; summary of the method: as §2
Vibrio parahaemolyticus [23] = test: Antimicrobial activity against Vibrio parahaemolyticus ATCC 33844 assessed as growth inhibition rate at 215.04 mg/l after 72 hr by spectrophotometry; conditions: ATCC 33844, 72 h, read-out: GI
Listeria monocytogenes [24] = test: Antimicrobial activity against Listeria monocytogenes ATCC 19111 assessed as growth inhibition rate at 107.52 mg/l after 72 hr by spectrophotometry; conditions: ATCC 19111, 72 h, read-out: GI; summary of the method: as §1
Bacillus cereus [25] = test: Antimicrobial activity against Bacillus cereus ATCC 11778 assessed as growth inhibition rate at 247 mg/l after 72 hr by spectrophotometry; conditions: ATCC 11778, 72 h, read-out: GI; summary of the method: as §2
Salmonella typhimurium [26] = test: Antimicrobial activity against Salmonella enterica subsp. enterica serovar Typhimurium ATCC 14028 assessed as growth inhibition rate at 43 mg/l after 72 hr by spectrophotometry; conditions: ATCC 14028, 72 h, read-out: GI; summary of the method: as §3
Escherichia coli [27] = test: Antimicrobial activity against Escherichia coli O157:H7 ATCC 43894 assessed as growth inhibition rate at 21.52 mg/l after 72 hr by spectrophotometry; conditions: O157:H7 ATCC 43894, 72 h, read-out: GI
Vibrio parahaemolyticus [28] = test: Antimicrobial activity against Vibrio parahaemolyticus ATCC 33844 assessed as growth inhibition rate at 61.12 mg/l after 72 hr by spectrophotometry; conditions: ATCC 33844, 72 h, read-out: GI
Escherichia coli [29] = test: Antimicrobial activity against Escherichia coli O157:H7 ATCC 43894 assessed as growth inhibition rate at 43 mg/l after 72 hr by spectrophotometry; conditions: O157:H7 ATCC 43894, 72 h, read-out: GI
Vibrio parahaemolyticus [30] = test: Antimicrobial activity against Vibrio parahaemolyticus ATCC 33844 assessed as growth inhibition rate at 43 mg/l after 72 hr by spectrophotometry; conditions: ATCC 33844, 72 h, read-out: GI
Bacillus cereus [31] = test: Antimicrobial activity against Bacillus cereus ATCC 11778 assessed as growth inhibition rate at 215.04 mg/l after 72 hr by spectrophotometry; conditions: ATCC 11778, 72 h, read-out: GI; summary of the method: as §2

With `CCC/C=C/C=O` the inhibition of growth at 61.12 µg/mL (Listeria monocytogenes [1]) was 81.2%, the inhibition of growth at 43 µg/mL (Staphylococcus aureus [2]) was 44.3% and the inhibition of growth at 6.12 µg/mL (Staphylococcus aureus [3]) was 29.2%. It also gave an inhibition of growth at 43 µg/mL (Listeria monocytogenes [4]) of 45.3%, an inhibition of growth at 247 µg/mL (Escherichia coli [5]) of 99.9% and an inhibition of growth at 6.12 µg/mL (Bacillus cereus [6]) of 90.5%. For the same compound, the inhibition of growth at 6.12 µg/mL (Escherichia coli [7]) was 7.3%, the inhibition of growth at 6.12 µg/mL (Listeria monocytogenes [8]) was 31% and the inhibition of growth at 21.52 µg/mL (Listeria monocytogenes [9]) was 32%. For the same compound, the inhibition of growth at 6.12 µg/mL (Vibrio parahaemolyticus [10]) was 84.7%, the inhibition of growth at 215.04 µg/mL (Staphylococcus aureus [11]) was 100% and the inhibition of growth at 247 µg/mL (Vibrio parahaemolyticus [12]) was 100%. For the same compound, the inhibition of growth at 247 µg/mL (Staphylococcus aureus [13]) was 100%, the inhibition of growth at 107.52 µg/mL (Vibrio parahaemolyticus [14]) was 99.8% and the inhibition of growth at 6.12 µg/mL (Salmonella typhimurium [15]) was 47.1%. For the same compound, the inhibition of growth at 61.12 µg/mL (Escherichia coli [16]) was 47.5%, the inhibition of growth at 107.52 µg/mL (Escherichia coli [17]) was 89.9% and the inhibition of growth at 215.04 µg/mL (Escherichia coli [18]) was 97.3%. For the same compound, the inhibition of growth at 61.12 µg/mL (Staphylococcus aureus [19]) was 72.6%, the inhibition of growth at 21.52 µg/mL (Staphylococcus aureus [20]) was 28.7% and the inhibition of growth at 215.04 µg/mL (Salmonella typhimurium [21]) was 99.4%. For the same compound, the inhibition of growth at 107.52 µg/mL (Bacillus cereus [22]) was 100%, the inhibition of growth at 215.04 µg/mL (Vibrio parahaemolyticus [23]) was 99.8% and the inhibition of growth at 107.52 µg/mL (Listeria monocytogenes [24]) was 99.4%. The inhibition of growth at 247 µg/mL (Bacillus cereus [25]) was 98.8%, the inhibition of growth at 43 µg/mL (Salmonella typhimurium [26]) was 83.4% and the inhibition of growth at 21.52 µg/mL (Escherichia coli [27]) was 8.2%. It also gave an inhibition of growth at 61.12 µg/mL (Vibrio parahaemolyticus [28]) of 99.8%, an inhibition of growth at 43 µg/mL (Escherichia coli [29]) of 25.5% and an inhibition of growth at 43 µg/mL (Vibrio parahaemolyticus [30]) of 100%. For the same compound, the inhibition of growth at 215.04 µg/mL (Bacillus cereus [31]) was 100%.
